Measured values collected from several papers.
Lines come from different studies, so protocols differ.
Target: BMP-2-inducible protein kinase (BMP2K, Homo sapiens, UniProt Q9NSY1)

SMILES | test | setting | remaining binding [%]
CNC(=O)[C@@H]1CC[C@@H](n2c(-c3ccc4cnccc4c3)nc3ccc(C(=O)NCc4cccc(C(N)=O)c4)cc32)C1 | binding, competition with immobilised ligand | 1 µM | 95
CCC(=O)N[C@@H]1CC[C@H](C(=O)N(C)c2ccc(-c3nc4ccccc4o3)cc2)C1 | cell-free assay, competition with immobilised ligand | 1 µM | 100
COc1ncc2cc3ccccc3nc2c1C#N | cell-free assay, competition with immobilised ligand | 5 µM | 100
Cc1nc(N2CC[C@@H](O)C2)ncc1-c1cc(C(F)(F)F)cc2[nH]ncc12 | binding, competition with immobilised ligand | 1 µM | 100
Cc1cnc(Nc2ccc(C(=O)N3CCC(N4CCCC4)CC3)cc2)nc1-c1cc2ccccc2s1 | binding, competition with immobilised ligand | 1 µM | 0.2
F[C@@H]1CCN(c2nccc(-c3cnn4ncccc34)n2)C1 | binding | 1 µM | 100
O=C(O)[C@H]1[C@H](Cn2nnc3ccccc3c2=O)CC[C@@H]1C(=O)c1ccc(OCCC2CCOCC2)cc1 | cell-free assay, competition with immobilised ligand | 1 µM | 86
C[C@H]1CCN(c2nccc(-c3cnn4ncccc34)n2)C1 | binding | 1 µM | 83
c1cncc(-c2cccc(Nc3nccc(NC4CCCCC4)n3)c2)c1 | binding, competition with immobilised ligand | 10 µM | 21
C[C@@H](c1ccc(-n2cnc3c(N)ncnc32)cc1)N1CCc2nn(C)c(Cc3ccccc3)c2C1=O | binding, competition with immobilised ligand | 0.1 µM | 84
CN(C)c1nccc(-c2cnn3ncccc23)n1 | binding | 1 µM | 100
Cc1cc(NC(=O)c2cccc(S(F)(F)(F)(F)F)c2)cc(-n2ccn3nc(-c4cccnc4)cc23)c1 | cell-free assay, competition with immobilised ligand | 1 µM | 65.9
O=C(c1ccc(Nc2ncc(Cl)c(-c3cc4ccccc4s3)n2)cc1)N1CCC(N2CCCC2)CC1 | binding, competition with immobilised ligand | 1 µM | 0
O=C(N1CCS(=O)(=O)CC1)N1C[C@H](c2ccc(OC(F)(F)F)cc2)C[C@H](c2nc(C3CC3)no2)C1 | cell-free assay, competition with immobilised ligand | 1 µM | 97
O=C(NCC1CCOCC1)c1n[nH]cc1NC(=O)c1c(F)cccc1F | binding, competition with immobilised ligand | 1 µM | 81
COc1ccnn2ncc(-c3ccnc(N(C)C)n3)c12 | binding | 1 µM | 100
O=C(NCCCN1CCOCC1)c1ccc(Nc2nccc(-c3cc4ccccc4s3)n2)cc1 | binding, competition with immobilised ligand | 1 µM | 0.7
N[C@@H]1CCN(c2nccc(-c3cnn4ncccc34)n2)C1 | binding | 1 µM | 100
CNC(=O)c1ccc(Nc2ncc(C(F)(F)F)c(NCc3nccnc3N(C)S(C)(=O)=O)n2)cc1 | cell-free assay, competition with immobilised ligand | 0.1 µM | 81
C=CC(=O)N1CCC(C(=O)NCC(=O)N2CCN(c3nc(-c4cnc(N)nc4C(F)F)nc(N4CCOCC4)n3)CC2)CC1 | binding, competition with immobilised ligand | 1 µM | 94
c1cnn2ncc(-c3ccnc(N4CCC45COC5)n3)c2c1 | binding | 1 µM | 61
O=C1NC(c2ccccn2)Sc2ccccc21 (stereo not shown) | cell-free assay, competition with immobilised ligand | 1 µM | 88
